Converted amounts (≈) assume the structure as drawn.
Experiments:
[1] = tested on: protoscoleces and metacestodes of Echinococcus granulosus; settings: cited from earlier work
[2] = tested on: E. granulosus protoscoleces; experiment: Protoscolicidal; assay type: cell-based; settings: Echinococcus granulosus; for IC50: read-out: IC50 protoscolicidal activity; for viability at 25 µg/mL / viability at 50 µg/mL / viability at 75 µg/mL / viability at 100 µg/mL / viability at 125 µg/mL: read-out: viability of protoscoleces
Procedure, shortened: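 Protoscoleces came from hydatid cysts of naturally infected sheep, settled without centrifugation, washed three times in HBSS, and cultured in RPMI 1640 (12 mM HEPES, glutamine, antibiotics, amphotericin B, 10 % FCS, glucose). Within 10 days, ~500 protoscoleces in 20 ml medium received test compound at 25–125 µg/ml; DMSO control. Viability was scored by motility and 0.1 % trypan blue exclusion in 10 random fields (10X). Triplicate; IC50 by nonlinear regression.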

HepG2 cells = experiment: In-vitro cytotoxicity MTT assay on HepG2 cell line; assay type: cell-based, human; settings: 125 μg/ml, third day
Procedure, shortened: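 HepG2 monolayers in phenol-red-free DMEM with 10 % FCS, penicillin and streptomycin, grown 48 h at 37 °C/5 % CO2 to confluency. Test compound in DMSO at 25, 50, 75, 100, 125 µg; medium-only negative control with matched DMSO. After 48 h at 37 °C, MTT (5 mg/mL) added for 4 h, then DMSO-dissolved formazan read at 570/655 nm. Triplicate; viability relative to untreated cells.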

Question: For `CC(=O)Oc1ccccc1C(=O)Nc1ncc([N+](=O)[O-])s1` [Nitazoxanide], which antiechinococcal activity [1] is on record?
Answer: potent antiechinococcal activity

Question: Which IC50 [2] does the source give for `Cc1ccc(NC(=O)c2cc([N+](=O)[O-])cc([N+](=O)[O-])c2)cc1` [Compound 6, 3,5-dinitro-N-p-tolylbenzamide] here?
Answer: 77 µg/mL (≈ 256 µM)

Question: What about the viability at 25 µg/mL [2] of the same compound?
Answer: 72.6%

Question: And the viability at 50 µg/mL [2]?
Answer: 66.6%

Question: And the viability at 75 µg/mL [2]?
Answer: 53.6%

Question: And the viability at 100 µg/mL [2]?
Answer: 43%

Question: What about the viability at 125 µg/mL [2] of the same compound?
Answer: 32.3%

Question: What about the “cell survival rate of HepG2” value (HepG2 cells) of the same compound?
Answer: 36%

Question: What does the source list for `CCCCCc1ccc(C(=O)Nc2ccc(C)cc2)cc1` [Compound 18, 4-pentyl-N-p-tolylbenzamide]?
Answer: IC50 [2]: 45 µg/mL (≈ 160 µM); viability at 25 µg/mL [2]: 63.3%; viability at 50 µg/mL [2]: 49.6%; viability at 75 µg/mL [2]: 38.3%; viability at 100 µg/mL [2]: 29%; viability at 125 µg/mL [2]: 21%; cell survival rate of HepG2 (HepG2 cells): approximately 54%

Question: For `Cc1ccc(NC(=O)c2cccc3ccccc23)cc1` [Compound 10, N-p-tolyl-1-naphthamide], which IC50 [2] is on record?
Answer: 29.5 µg/mL (≈ 113 µM)

Question: And the viability at 25 µg/mL [2]?
Answer: 47.3%

Question: And the viability at 50 µg/mL [2]?
Answer: 20%

Question: And the viability at 75 µg/mL [2]?
Answer: 10.3%

Question: What about the viability at 100 µg/mL [2] of the same compound?
Answer: 0%

Question: And the viability at 125 µg/mL [2]?
Answer: 0%

Question: What about the “cell survival rate of HepG2” value (HepG2 cells) of the same compound?
Answer: 40%

Question: With `Cc1ccc(NC(=O)c2c(F)c(F)c(F)c(F)c2F)cc1` [Compound 20, 2,3,4,5,6-pentafluoro-N-p-tolylbenzamide] as the compound, how does the IC50 [2] read?
Answer: 39.5 µg/mL (≈ 131 µM)

Question: And the viability at 25 µg/mL [2]?
Answer: 54.3%

Question: What about the viability at 50 µg/mL [2] of the same compound?
Answer: 50.6%

Question: What about the viability at 75 µg/mL [2] of the same compound?
Answer: 18.3%

Question: What about the viability at 100 µg/mL [2] of the same compound?
Answer: 9.6%

Question: What about the viability at 125 µg/mL [2] of the same compound?
Answer: 0%

Question: What about the “cell survival rate of HepG2” value (HepG2 cells) of the same compound?
Answer: 32%

Question: Which IC50 [2] does the source give for `Cc1ccc(NC(=O)c2ccc(OC(F)(F)F)cc2)cc1` [Compound 16, N-p-tolyl-4-(trifluoromethoxy)benzamide] here?
Answer: 66.5 µg/mL (≈ 225 µM)

Question: What about the viability at 25 µg/mL [2] of the same compound?
Answer: 72.6%

Question: And the viability at 50 µg/mL [2]?
Answer: 62.6%

Question: And the viability at 75 µg/mL [2]?
Answer: 45.3%

Question: And the viability at 100 µg/mL [2]?
Answer: 39.6%

Question: What about the viability at 125 µg/mL [2] of the same compound?
Answer: 30%

Question: What about the “cell survival rate of HepG2” value (HepG2 cells) of the same compound?
Answer: 38%
